Measurements gathered from unrelated publications.
Protocols differ between the studies behind these lines. pIC50: −log10 of the molar value.
Target: Acetylcholinesterase (ACHE, Homo sapiens, UniProt P22303)
Observed: enzyme activity
Mode: inhibitor

CCCCNc1ccc(C(=O)OCCN(CC)CC)cc1
pIC50: 4.73

CN1CCN(CCCOc2ccc3occc(=O)c3c2)CC1
pIC50 (Ellman; pH 7.4): 4.19

C=CCn1c2cc(OC(=O)CCCCN3CCN(Cc4cccc(C(F)(F)F)c4)CC3)ccc2c2ccnc(C)c21
pIC50 (Ellman): 6.13

CNC(=O)Oc1cccc2c1OC(C)(C)O2
pIC50 (Ellman): 6.74

c1ccc2c(c1)[I+]c1ccccc1-2
pIC50: 4.79

Cn1ccc(=O)n(C)c1=O
pIC50 (Ellman): 6.41

C#CCNc1nc(NCCCCC2CCN(Cc3ccccc3)CC2)c(C#N)cc1C#N
pIC50 (Ellman): 8.54

CN1CCN(CCCCOc2ccc3occc(=O)c3c2)CC1
pIC50 (Ellman; pH 7.4): 5.19

CC(=O)n1ccc(=O)[nH]c1=O
pIC50 (Ellman): 6.87

C=CCn1c2cc(OC(=O)CCCCN3CCN(Cc4cccc(F)c4)CC3)ccc2c2ccnc(C)c21
pIC50 (Ellman): 6.97

Cc1ccc(S(=O)(=O)n2cc(Br)c(=O)[nH]c2=O)cc1
pIC50 (Ellman): 7.06

C=CCn1c2cc(OC(=O)CCCCN3CCN(Cc4ccccc4C(F)(F)F)CC3)ccc2c2ccnc(C)c21
pIC50 (Ellman): 7.32

CCOP(=O)(OCC)Oc1ccc2c(C)c(Cl)c(=O)oc2c1
pIC50 (Ellman): 6.95

O=C(CN1C2=NCCN2c2ccccc21)c1ccc(-c2ccccc2)cc1
pIC50: 4.71

C=CCn1c2cc(OC(=O)CCCCCN3CCN(Cc4ccccc4)CC3)ccc2c2ccnc(C)c21
pIC50 (Ellman): 6.81

CNC(=O)Oc1cccc2c1OC(C)(C)C2
pIC50 (Ellman): 7.42

C=CCn1c2cc(OC(=O)CCCCN3CCN(Cc4ccc(C)cc4)CC3)ccc2c2ccnc(C)c21
pIC50 (Ellman): 7.90

CC[n+]1c(-c2ccccc2)c2cc(N)ccc2c2ccc(N)cc21
pIC50 (Ellman): 4.64

C=CCn1c2cc(OC(=O)CCCCCCN3CCN(Cc4ccccc4)CC3)ccc2c2ccnc(C)c21
pIC50 (Ellman): 6.54

O=c1[nH]cc(CO)c(=O)[nH]1
pIC50 (Ellman): 6.69

C=CCn1c2cc(OC(=O)CCCCN3CCN(Cc4ccccc4Cl)CC3)ccc2c2ccnc(C)c21
pIC50 (Ellman): 6.93

C#CCNc1nc(NCCCC2CCN(Cc3ccccc3)CC2)c(C#N)cc1C#N
pIC50 (Ellman): 9.00
